Test results as given in paper PMC8994735 (Targeted Oncology, 2021).
Read-outs that look alike come from different tables or passages of the source.

Test system: East Asian patients with advanced nonhematologic malignancies
Format: in vivo, human
Method in brief: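 AEs were graded by NCI CTCAE v4.03 in all patients receiving ≥ 1 oral dose, given once daily or once weekly in 28-day cycles for up to 12 months. Follow-up lasted 30 days after the last dose. Entry required ECOG 0–1, fasting glucose ≤ 130 mg/dL and triglycerides ≤ 300 mg/dL. Summaries were descriptive.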

[1] = QW dose escalation 20 mg (n = 3)
[2] = QW dose escalation 30 mg (n = 3)

CC(C)n1nc(-c2ccc3oc(N)nc3c2)c2c(N)ncnc21 [sapanisertib]
Treatment-related AE hyperglycemia (QW arm): 50%
Treatment-related AE nausea (QW arm): 100%
AEs resulting in discontinuation [1]: 0 n (%)
AEs resulting in dose interruption [1]: 2 (67) n (%)
AEs resulting in dose reduction [1]: 0 n (%)
Any AE [1]: 3 (100) n (%)
Any grade ≥ 3 AE [1]: 3 (100) n (%)
On-study deaths [1]: 0 n (%)
SAEs [1]: 2 (67) n (%)
Treatment-related AE [1]: 3 (100) n (%)
Treatment-related SAEs [1]: 1 (33) n (%)
Treatment-related grade ≥ 3 AE [1]: 1 (33) n (%)
AEs resulting in discontinuation [2]: 1 (33) n (%)
AEs resulting in dose interruption [2]: 1 (33) n (%)
AEs resulting in dose reduction [2]: 0 n (%)
Any AE [2]: 3 (100) n (%)
Any grade ≥ 3 AE [2]: 1 (33) n (%)
On-study deaths [2]: 0 n (%)
SAEs [2]: 1 (33) n (%)
Treatment-related AE [2]: 3 (100) n (%)
Treatment-related SAEs [2]: 0 n (%)
Treatment-related grade ≥ 3 AE [2]: 0 n (%)
AE by preferred term: Abdominal pain (QW dosing n = 6): 1 (17) n (%)
AE by preferred term: Alanine aminotransferase increased (QW dosing n = 6): 3 (50) n (%)
AE by preferred term: Anemia (QW dosing n = 6): 1 (17) n (%)
AE by preferred term: Aspartate aminotransferase increased (QW dosing n = 6): 3 (50) n (%)
AE by preferred term: Blood alkaline phosphatase increased (QW dosing n = 6): 4 (67) n (%)
AE by preferred term: Blood bilirubin increased (QW dosing n = 6): 2 (33) n (%)
AE by preferred term: Decreased appetite (QW dosing n = 6): 3 (50) n (%)
AE by preferred term: Diarrhea (QW dosing n = 6): 1 (17) n (%)
AE by preferred term: Erythema (QW dosing n = 6): 1 (17) n (%)
AE by preferred term: Fatigue (QW dosing n = 6): 2 (33) n (%)
AE by preferred term: Gamma-glutamyltransferase increased (QW dosing n = 6): 2 (33) n (%)
AE by preferred term: Headache (QW dosing n = 6): 1 (17) n (%)
AE by preferred term: Hiccups (QW dosing n = 6): 2 (33) n (%)
AE by preferred term: Hyperglycemia (QW dosing n = 6): 4 (67) n (%)
AE by preferred term: Hypokalemia (QW dosing n = 6): 1 (17) n (%)
AE by preferred term: Lymphocyte count decreased (QW dosing n = 6): 1 (17) n (%)
AE by preferred term: Nausea (QW dosing n = 6): 6 (100) n (%)
AE by preferred term: Platelet count decreased (QW dosing n = 6): 1 (17) n (%)
AE by preferred term: Pyrexia (QW dosing n = 6): 1 (17) n (%)
AE by preferred term: Stomatitis (QW dosing n = 6): 2 (33) n (%)
AE by preferred term: Vomiting (QW dosing n = 6): 3 (50) n (%)
AE by preferred term: Weight decreased (QW dosing n = 6): 3 (50) n (%)
Grade ≥ 3 AE: Alanine aminotransferase increased (QW dosing n = 6): 1 (17) n (%)
Grade ≥ 3 AE: Aspartate aminotransferase increased (QW dosing n = 6): 1 (17) n (%)
Grade ≥ 3 AE: Cholangitis acute (QW dosing n = 6): 1 (17) n (%)
Grade ≥ 3 AE: Enteritis (QW dosing n = 6): 1 (17) n (%)
Grade ≥ 3 AE: Gamma-glutamyltransferase increased (QW dosing n = 6): 2 (33) n (%)
Grade ≥ 3 AE: Hyperglycemia (QW dosing n = 6): 1 (17) n (%)
Grade ≥ 3 AE: Lymphocyte count decreased (QW dosing n = 6): 1 (17) n (%)
Grade ≥ 3 AE: Malignant neoplasm progression (QW dosing n = 6): 1 (17) n (%)
Patients with ≥ 1 grade 3 or higher AE (QW dosing n = 6): 4 (67) n (%)
AEs resulting in discontinuation (QW total (n = 6)): 1 (17) n (%)
AEs resulting in dose interruption (QW total (n = 6)): 3 (50) n (%)
AEs resulting in dose reduction (QW total (n = 6)): 0 n (%)
Any AE (QW total (n = 6)): 6 (100) n (%)
Any grade ≥ 3 AE (QW total (n = 6)): 4 (67) n (%)
On-study deaths (QW total (n = 6)): 0 n (%)
SAEs (QW total (n = 6)): 3 (50) n (%)
Treatment-related AE (QW total (n = 6)): 6 (100) n (%)
Treatment-related SAEs (QW total (n = 6)): 1 (17) n (%)
Treatment-related grade ≥ 3 AE (QW total (n = 6)): 1 (17) n (%)
AE by preferred term: Abdominal pain (Total n = 28): 4 (14) n (%)
AE by preferred term: Alanine aminotransferase increased (Total n = 28): 7 (25) n (%)
AE by preferred term: Anemia (Total n = 28): 6 (21) n (%)
AE by preferred term: Aspartate aminotransferase increased (Total n = 28): 9 (32) n (%)
AE by preferred term: Blood alkaline phosphatase increased (Total n = 28): 4 (14) n (%)
AE by preferred term: Blood bilirubin increased (Total n = 28): 2 (7) n (%)
AE by preferred term: Constipation (Total n = 28): 4 (14) n (%)
AE by preferred term: Decreased appetite (Total n = 28): 14 (50) n (%)
AE by preferred term: Diarrhea (Total n = 28): 3 (11) n (%)
AE by preferred term: Erythema (Total n = 28): 3 (11) n (%)
AE by preferred term: Erythema multiforme (Total n = 28): 2 (7) n (%)
AE by preferred term: Fatigue (Total n = 28): 9 (32) n (%)
AE by preferred term: Gamma-glutamyltransferase increased (Total n = 28): 4 (14) n (%)
AE by preferred term: Gastrointestinal inflammation (Total n = 28): 2 (7) n (%)
AE by preferred term: Headache (Total n = 28): 3 (11) n (%)
AE by preferred term: Hiccups (Total n = 28): 2 (7) n (%)
AE by preferred term: Hyperglycemia (Total n = 28): 13 (46) n (%)
AE by preferred term: Hypokalemia (Total n = 28): 4 (14) n (%)
AE by preferred term: Lymphocyte count decreased (Total n = 28): 5 (18) n (%)
AE by preferred term: Nausea (Total n = 28): 17 (61) n (%)
AE by preferred term: Neutrophil count decreased (Total n = 28): 2 (7) n (%)
AE by preferred term: Platelet count decreased (Total n = 28): 7 (25) n (%)
AE by preferred term: Pruritus (Total n = 28): 2 (7) n (%)
AE by preferred term: Pyrexia (Total n = 28): 5 (18) n (%)
AE by preferred term: Rash erythematous (Total n = 28): 2 (7) n (%)
AE by preferred term: Rash maculo-papular (Total n = 28): 5 (18) n (%)
AE by preferred term: Rash pustular (Total n = 28): 2 (7) n (%)
AE by preferred term: Stomatitis (Total n = 28): 16 (57) n (%)
AE by preferred term: Urticaria (Total n = 28): 3 (11) n (%)
AE by preferred term: Vomiting (Total n = 28): 8 (29) n (%)
AE by preferred term: Weight decreased (Total n = 28): 10 (36) n (%)
AE by preferred term: White blood cell count decreased (Total n = 28): 4 (14) n (%)
Grade ≥ 3 AE: Acute myocardial infarction (Total n = 28): 1 (4) n (%)
Grade ≥ 3 AE: Alanine aminotransferase increased (Total n = 28): 1 (4) n (%)
Grade ≥ 3 AE: Aspartate aminotransferase increased (Total n = 28): 2 (7) n (%)
Grade ≥ 3 AE: Blood creatine phosphokinase increased (Total n = 28): 1 (4) n (%)
Grade ≥ 3 AE: Cholangitis acute (Total n = 28): 1 (4) n (%)
Grade ≥ 3 AE: Decreased appetite (Total n = 28): 1 (4) n (%)
Grade ≥ 3 AE: Diarrhea (Total n = 28): 1 (4) n (%)
Grade ≥ 3 AE: Enteritis (Total n = 28): 1 (4) n (%)
Grade ≥ 3 AE: Gamma-glutamyltransferase increased (Total n = 28): 3 (11) n (%)
Grade ≥ 3 AE: Gastrointestinal inflammation (Total n = 28): 1 (4) n (%)
Grade ≥ 3 AE: Genital herpes (Total n = 28): 1 (4) n (%)
Grade ≥ 3 AE: Gingivitis (Total n = 28): 1 (4) n (%)
Grade ≥ 3 AE: Hyperglycemia (Total n = 28): 1 (4) n (%)
Grade ≥ 3 AE: Jaundice cholestatic (Total n = 28): 1 (4) n (%)
Grade ≥ 3 AE: Lymphocyte count decreased (Total n = 28): 3 (11) n (%)
Grade ≥ 3 AE: Malignant neoplasm progression (Total n = 28): 1 (4) n (%)
Grade ≥ 3 AE: Nausea (Total n = 28): 2 (7) n (%)
Grade ≥ 3 AE: Neutrophil count decreased (Total n = 28): 1 (4) n (%)
Grade ≥ 3 AE: Platelet count decreased (Total n = 28): 1 (4) n (%)
Grade ≥ 3 AE: Post herpetic neuralgia (Total n = 28): 1 (4) n (%)
Grade ≥ 3 AE: Pruritus (Total n = 28): 1 (4) n (%)
Grade ≥ 3 AE: Rash maculo-papular (Total n = 28): 2 (7) n (%)
Grade ≥ 3 AE: Rash pustular (Total n = 28): 1 (4) n (%)
Grade ≥ 3 AE: Renal impairment (Total n = 28): 1 (4) n (%)
Grade ≥ 3 AE: Sepsis (Total n = 28): 1 (4) n (%)
Grade ≥ 3 AE: Stomatitis (Total n = 28): 2 (7) n (%)
Grade ≥ 3 AE: Urticaria (Total n = 28): 1 (4) n (%)
Grade ≥ 3 AE: White blood cell count decreased (Total n = 28): 1 (4) n (%)
Patients with ≥ 1 grade 3 or higher AE (Total n = 28): 18 (64) n (%)
Patients reporting at least one AE (across all doses): 100%
Discontinued treatment due to AEs (both arms): Four
On-study deaths (whole study): no on-study deaths
